Experiment [1] has as its system Acanthocheilonema viteae. As to the kind of experiment: anti-filarial Activity was measured against Acanthocheilonema viteae in jirds at 6.25 mg/kg/day(5 days) dose. The experiment is classed as functional. An outline of the steps: (§1)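 Jirds with established B. pahangi or A. viteae infections were given drug once daily for 5 days by subcutaneous injection, at the maximum tolerated dose and, where supply allowed, graded lower doses. Tolerance was first checked in noninfected jirds with a single 200 mg/kg oral or subcutaneous dose, watching 72 h for excessive weight loss or death. Macrofilarial suppression was the read-out.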

Experiment [2] relates to Acanthocheilonema viteae. As to the kind of experiment: anti-filarial Activity was measured against Acanthocheilonema viteae in jirds at 1.56 mg/kg/day(5 days) dose. The experiment is classed as functional. An outline of the steps: as §1
Experiment [3] concerns Brugia pahangi. As to the kind of experiment: anti-filarial Activity was measured against Brugia pahangi in jirds at 6.25 mg/kg/day(5 days) dose. The experiment is classed as functional. Put shortly: as §1
Experiment [4] has as its system Brugia pahangi. The experiment in a line: anti-filarial Activity was measured against Brugia pahangi in jirds at 25 mg/kg/day(5 days) dose. It is filed as functional. Put shortly: as §1
For experiment [5], the system named is Brugia pahangi. The experiment in a line: anti-filarial Activity was measured against Brugia pahangi in jirds at 100 mg/kg/day(5 days) dose. It is filed as functional. An outline of the steps:
as §1

For experiment [6], the system named is Acanthocheilonema viteae. As to the kind of experiment: anti-filarial Activity was measured against Acanthocheilonema viteae in jirds at 100 mg/kg/day(5 days) dose. The experiment is classed as functional. An outline of the steps:
as §1

Experiment [7] has as its system Brugia pahangi. The experiment in a line: anti-filarial Activity was measured against Brugia pahangi in jirds at 50 mg/kg/day(5 days) dose. It is filed as functional. Put shortly: as §1
Experiment [8] relates to Acanthocheilonema viteae. The experiment in a line: anti-filarial Activity was measured against Acanthocheilonema viteae in jirds at 50 mg/kg/day(5 days) dose. It is filed as functional. An outline of the steps: as §1
In experiment [9] the test system is Brugia pahangi. As to the kind of experiment: anti-filarial Activity was measured against Brugia pahangi in jirds at 12.5 mg/kg/day(5 days) dose. The experiment is classed as functional. Put shortly: as §1
Experiment [10] deals with Acanthocheilonema viteae. As to the kind of experiment: anti-filarial Activity was measured against Acanthocheilonema viteae in jirds at 12.5 mg/kg/day(5 days) dose. The experiment is classed as functional. An outline of the steps: as §1
Experiment [11] concerns Brugia pahangi. The experiment in a line: anti-filarial Activity was measured against Brugia pahangi in jirds at 1.56 mg/kg/day(5 days) dose. The experiment is classed as functional. Put shortly:
as §1

The subject of experiment [12] is Acanthocheilonema viteae. As to the kind of experiment: anti-filarial Activity was measured against Acanthocheilonema viteae in jirds at 200 mg/kg/day(5 days) dose. It is filed as functional. Put shortly: as §1
For experiment [13], the system named is Acanthocheilonema viteae. The experiment in a line: anti-filarial Activity was measured against Acanthocheilonema viteae in jirds at 25 mg/kg/day(5 days) dose. It is filed as functional. Put shortly:
as §1

Experiment [14] deals with Brugia pahangi. The experiment in a line: anti-filarial Activity was measured against Brugia pahangi in jirds at 200 mg/kg/day(5 days) dose. It is filed as functional. An outline of the steps:
as §1

For experiment [15], the system named is Brugia pahangi. The experiment in a line: anti-filarial Activity was measured against Brugia pahangi in jirds at 100 mg/kg/day(5 days) dose;toxic. It is filed as functional, organism-based. Put shortly:
as §1

Experiment [16] concerns Brugia pahangi. As to the kind of experiment: anti-filarial Activity was measured against Brugia pahangi in jirds at 75 mg/kg/day(5 days) dose. The experiment is classed as functional. An outline of the steps:
as §1

Experiment [17] concerns Acanthocheilonema viteae. As to the kind of experiment: anti-filarial Activity was measured against Acanthocheilonema viteae in jirds at 75 mg/kg/day(5 days) dose. The experiment is classed as functional. Put shortly:
as §1

The values that follow come from ChEMBL document CHEMBL1125672, “2-acetylpyridine thiosemicarbazones. 13. Derivatives with antifilarial activity” (1991).

Turning to `C/C(=N\NC(=S)N1CCN(c2ccccn2)CC1)c1ccccn1`, the results for the Suppression in experiment [1], in experiment [2] and in experiment [3] were 100%, 40% and -5%, respectively.

With `C/C(=N\N=C(/S)N1CCN(c2ccc(Cl)cc2)CC1)c1ccccn1`, the Suppression in experiment [4] turned out to be 6%; in [5] it was 14%; in experiment [6], 85%.

In the case of `C/C(=N\N=C(/S)Nc1cccc(N)n1)c1ccccn1`, the Suppression is 5% in [7], 14% in experiment [8], 55% in [5] and 14% in experiment [6].

With `C/C(=N\N=C(/S)Nc1cccc(N)c1)c1ccccn1`, the Suppression in experiment [5] is listed as 17%; in experiment [6], 43%.

Take `C/C(=N\NC(=S)N1CCCC1)c1ccccn1`: the Suppression in [9] is reported as 86%; in experiment [10], 31%; in experiment [11], 46%.

Regarding `C/C(=N\N=C(/S)Nc1ccccc1N)c1ccccc1`, the Suppression in [4] came out at 6%; in [12] it was 19%; in [13] it was 15%; in experiment [5], 15%; in experiment [6], 9%; in experiment [14] it was 71%.

Regarding `C/C(=N\N=C(/S)NCCN)c1ccccn1`, the Suppression in experiment [4] was 26%; in experiment [9], -3%; in [13], 72%; in experiment [10], -40%.

As to `C/C(=N\NC(S)=Nc1ccccc1N)c1ccccn1.Cl.Cl`, the Suppression was determined as 100% in [4]; 100% in [7]; 29% in experiment [9]; 100% in experiment [13]; 100% in experiment [8]; 36% in [10]. The Suppression in experiment [5] and in [6] was 100% in each case.

As for `C/C(=N\N=C(/S)Nc1cc2ccccc2cc1N)c1ccccn1`, the Suppression is listed as 4% in experiment [8], 49% in experiment [5] and 37% in experiment [6].

As for `C/C(=N\NC(=S)Nc1ccccc1)c1ccccn1`, the Suppression in experiment [4] came out at 17%; in [7] it was 97%; in experiment [13], 44%; in experiment [8], 25%.

As for `C/C(=N\N=C(/S)N1CCCCCCCC1)c1ccccn1`, the Suppression worked out at 16% in experiment [7] and 74% in experiment [8].

As for `C/C(=N\NC(N)=S)c1ccccn1`, the Suppression entry in experiment [15] is “Toxic”; in experiment [9], 53%; in experiment [2], 60%; in experiment [10], 42%; in experiment [11], 41%.

For the compound `C/C(=N\N=C(/S)Nc1ccc(N)cc1)c1ccccn1`, the Suppression was found to be 5% in experiment [4]; 25% in [12]; 9% in [13]; 39% in experiment [5]; 34% in [6]; 60% in [14].

Consider `C/C(=N\N=C(/S)N1CCCCC1)c1ccccn1`, for which the Suppression in [1] is 25%; in experiment [9] it was 65%; in [10], 14%; in [3] it was 18%.

In the case of `C/C(=N\N=C(/S)Nc1ccc(C)cc1N)c1ccccn1`, the Suppression in [4] stood at 29%; in experiment [7], 100%; in [13] it was 44%; in experiment [8] it was 75%; in experiment [5], 100%; in [16], 100%. The Suppression in experiment [6] and in experiment [17] was 72% throughout.

Regarding `C/C(=N\N=C(/S)Nc1c(N)c2ccccc2c2ccccc12)c1ccccn1`, the Suppression came out at 5% in [7], 23% in experiment [8], 33% in [5] and 23% in [6].
